The values below come from ChEMBL document CHEMBL1129736, “Bisphenolic compounds that enhance cell cation transport are found in commercial phenol red” (1996).

Experiment [1] deals with HFF. Put plainly: Effect of compound on Na+ ion content of HFF (Human foreskin fibroblasts) Cells at 3 ug/mL. It is filed as functional.
A short description of experiment [2]: K+ / Na+ ratio in HF(Human foreskin fibroblasts) cells. The format is functional.
Experiment [3] has as its system HFF. Put plainly: Effect of compound on K+ ion content of HFF (Human foreskin fibroblasts) Cells at 3 ug/mL. It is filed as functional.
In experiment [4] the test system is HFF. Put plainly: Effect of compound on K+ ion content of HFF (Human foreskin fibroblasts) Cells at 125 ng/mL. It is filed as functional.
Experiment [5] relates to HFF. The experiment can be described thus: Effect of compound on Na+ ion content of HFF (Human foreskin fibroblasts) Cells at 125 ng/mL. The format is functional.
In experiment [6] the test system is HFF. The experiment can be described thus: Effect of compound on K+ ion content of HFF (Human foreskin fibroblasts) Cells at 30 ng/mL. It is filed as functional. The gist of the method:
(§1)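 Human foreskin fibroblasts were grown in 6 cm dishes in DMEM with 10% FBS and antibiotics at 37 °C in CO2/air, pH 7.2-7.4, at 5 × 10⁵ to 2 × 10⁶ cells/dish. Medium was swapped for serum-free test solution by four rinses. Incubation was 45 min, or 30 min in expt III, at 37 °C. Dishes were washed six times with iced MgCl2 or MgSO4. Read-out was K⁺ or Na⁺ per dish (10⁸ × mol), mean of duplicate dishes.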

Experiment [7] has as its system HFF. Put plainly: Effect of compound on K+ ion content of HFF (Human foreskin fibroblasts) Cells at 10 ng/mL. The format is functional. The method, boiled down: as §1
For experiment [8], the system named is HFF. The experiment can be described thus: Effect of compound on Na+ ion content of HFF (Human foreskin fibroblasts) Cells at 10 ng/mL. The format is functional. The method, boiled down: as §1
Experiment [9] can be described thus: K+ / Na+ ratio in HF(Human foreskin fibroblasts) cells at 100 ng/mL. It is filed as functional. The gist of the method:
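HF cells were in 6 cm dishes at 5 × 10⁵ to 2 × 10⁶ cells/dish. Growth medium was replaced with serum-free test solution by four rapid rinses. Incubation was 45 min at 37 °C in CO2/air. Dishes were rinsed six times with iced 0.1 M MgCl2 and intracellular K⁺ and Na⁺ were assayed. The K⁺/Na⁺ ratio is the mean of duplicate dishes.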

Experiment [10] concerns HFF. Put plainly: Effect of compound on Na+ ion content of HFF (Human foreskin fibroblasts) Cells at 0.03 ug/mL. It is filed as functional. The gist of the method: as §1
Experiment [11] deals with HFF. The experiment can be described thus: Effect of compound on K+ ion content of HFF (Human foreskin fibroblasts) Cells at 100 ng/mL. The format is functional. The method, boiled down:
as §1

The test system of experiment [12] is HFF. Put plainly: Effect of compound on Na+ ion content of HFF (Human foreskin fibroblasts) Cells at 30 ng/mL. It is filed as functional. The gist of the method:
as §1

In experiment [13] the test system is HFF. Put plainly: Effect of compound on Na+ ion content of HFF Cells at 4.8 ug/mL. The format is functional, Homo sapiens.
Experiment [14] has as its system HFF. Put plainly: Effect of compound on K+ ion content of HFF (Human foreskin fibroblasts) Cells at 4.8 ug/mL. It is filed as functional.
In experiment [15] the test system is HFF. The experiment can be described thus: Effect of compound on Na+ ion content of HFF (Human foreskin fibroblasts) Cells at 15.6 ng/mL. The format is functional. The gist of the method: as §1
Experiment [16] has as its system HFF. The experiment can be described thus: Effect of compound on K+ ion content of HFF (Human foreskin fibroblasts) Cells at 62.5 ng/mL. The format is functional. The gist of the method: as §1
Experiment [17] has as its system HFF. The experiment can be described thus: Effect of compound on Na+ ion content of HFF (Human foreskin fibroblasts) Cells at 62.5 ng/mL. The format is functional. The gist of the method: as §1
For experiment [18], the system named is HFF. Put plainly: Effect of compound on K+ ion content of HFF (Human foreskin fibroblasts) Cells at 31 ng/mL. The format is functional. The gist of the method:
as §1

Experiment [19] has as its system HFF. Put plainly: Effect of compound on Na+ ion content of HFF (Human foreskin fibroblasts) Cells at 31 ng/mL. The format is functional. The gist of the method:
as §1

Experiment [20] deals with HFF. Put plainly: Effect of compound on K+ ion content of HFF (Human foreskin fibroblasts) Cells at 15.6 ng/mL. The format is functional. The gist of the method: as §1
The test system of experiment [21] is HFF. The experiment can be described thus: Effect of compound on Na+ ion content of HFF (Human foreskin fibroblasts) Cells at 0.1 ug/mL. It is filed as functional. The gist of the method: as §1
In experiment [22] the test system is HFF. The experiment can be described thus: Effect of compound on K+ ion content of HFF (Human foreskin fibroblasts) Cells at 0.1 ug/mL. The format is functional. The method, boiled down: as §1
For experiment [23], the system named is HFF. The experiment can be described thus: Effect of compound on Na+ ion content of HFF (Human foreskin fibroblasts) Cells at 0.3 ug/mL. The format is functional. The method, boiled down: as §1
Experiment [24] has as its system HFF. The experiment can be described thus: Effect of compound on K+ ion content of HFF (Human foreskin fibroblasts) Cells at 0.3 ug/mL. The format is functional. The method, boiled down: as §1
For experiment [25], the system named is HFF. The experiment can be described thus: Effect of compound on K+ ion content of HFF (Human foreskin fibroblasts) Cells at 0.03 ug/mL. It is filed as functional. The method, boiled down:
as §1

In experiment [26] the test system is HFF. The experiment can be described thus: Effect of compound on Na+ ion content of HFF (Human foreskin fibroblasts) Cells at 4.8 ug/mL (Expt III). The format is functional. The method, boiled down: as §1
In experiment [27] the test system is HFF. Put plainly: Effect of compound on K+ ion content of HFF (Human foreskin fibroblasts) Cells at 4.8 ug/mL (Expt II). It is filed as functional. The gist of the method: as §1
Experiment [28] relates to HFF. Put plainly: Effect of compound on K+ ion content of HFF (Human foreskin fibroblasts) Cells at 4.8 ug/mL (Expt III). The format is functional. The method, boiled down: as §1
Experiment [29] deals with HFF. The experiment can be described thus: Effect of compound on K+ ion content of HFF (Human foreskin fibroblasts) Cells at 2.4 ug/mL. The format is functional. The gist of the method:
as §1

Experiment [30] deals with HFF. The experiment can be described thus: Effect of compound on Na+ ion content of HFF (Human foreskin fibroblasts) Cells at 2.4 ug/mL. It is filed as functional. The gist of the method:
as §1

For experiment [31], the system named is HFF. The experiment can be described thus: Effect of compound on Na+ ion content of HFF (Human foreskin fibroblasts) Cells at 4.8 ug/mL (Expt II). It is filed as functional. The method, boiled down: as §1
Experiment [32] deals with HFF. The experiment can be described thus: Effect of compound on Na+ ion content of HFF (Human foreskin fibroblasts) Cells at 4.8 ug/mL. The format is functional. The method, boiled down:
as §1

With `COc1ccc(CCN(C)CCCC(C#N)(c2ccc(OC)c(OC)c2)C(C)C)cc1OC.Oc1ccc(C2(c3ccc(O)cc3)c3ccccc3-c3ccc(O)cc32)cc1` (centres undefined), in experiment [1], the “Na+ ion content” value is recorded as 2100000000. The K+/Na+ ratio in experiment [2] was 0.71. For the same compound, in experiment [3], the K+ Ion content turned out to be 150 nmol/dish.

For the compound `COc1ccc(CCN(C)CCCC(C#N)(c2ccc(OC)c(OC)c2)C(C)C)cc1OC.Oc1ccc(C2(c3ccc(O)cc3)c3ccccc3-c3cc(O)ccc32)cc1` (centres undefined), the K+/Na+ ratio in experiment [2] came to 1.3. Besides, the “K+ Ion content” value in experiment [4] turned out to be 2000000000. The “Na+ ion content” value in [5] is 1600000000.

Consider `Oc1ccc(C2(c3ccc(O)cc3)c3ccccc3-c3c(O)cccc32)cc1`, for which the K+ Ion content is 240 nmol/dish in [6], 300 nmol/dish in experiment [7] and 67 nmol/dish in experiment [11]. For the same compound, the “Na+ ion content” value in experiment [8] was determined as 710000000; in experiment [10] it was 1.1e+09; in experiment [12], 110 nmol/dish. In addition, the K+/Na+ ratio in experiment [9] was 0.29.

For `COc1ccc(CCN(C)CCCC(C#N)(c2ccc(OC)c(OC)c2)C(C)C)cc1OC.Oc1ccc(C2(c3ccc(O)cc3)c3ccccc3Oc3ccccc32)cc1` (centres undefined), the “Na+ ion content” value in experiment [13] amounted to 1100000000. Moreover, in experiment [2], the K+/Na+ ratio stood at 3.4. Besides, the K+ Ion content in experiment [14] turned out to be 370 nmol/dish.

On to `Oc1ccc(C2(c3ccc(O)cc3)c3ccccc3-c3cc(O)ccc32)cc1`, for which the “Na+ ion content” value in experiment [15] came out at 800000000; in [17], 290 nmol/dish; in experiment [19], 1200000000; in experiment [5], 3800000000. Besides, the K+ Ion content in [16] was 100 nmol/dish; in experiment [18], 270 nmol/dish; in experiment [4], 520000000; in experiment [20], 3e+09.

For the compound `Oc1ccc(C2(c3ccc(O)cc3)c3ccccc3-c3ccc(O)cc32)cc1`, the “Na+ ion content” value is recorded as 2400000000 in [21], 3900000000 in experiment [1], 3500000000 in experiment [23] and 350000000 in [10]. Moreover, the “K+ Ion content” value in [22] was determined as 870000000; in experiment [24] it was 38 nmol/dish; in experiment [3] it was 55 nmol/dish; in [25], 280 nmol/dish.

Take `Oc1ccc(C2(c3ccc(O)cc3)c3ccccc3Oc3ccccc32)cc1`: the Na+ ion content turned out to be 290 nmol/dish in experiment [26], 190 nmol/dish in experiment [30] and 270 nmol/dish in experiment [31]. The K+ Ion content is 240 nmol/dish in [27], 25 nmol/dish in experiment [28] and 340 nmol/dish in [29].

In the case of `C=C[C@H]1CN2CC[C@H]1C[C@H]2[C@H](O)c1ccnc2ccc(OC)cc12.Oc1ccc(C2(c3ccc(O)cc3)c3ccccc3-c3cc(O)ccc32)cc1`, the K+/Na+ ratio in [2] came to 0.91. For the same compound, the “K+ Ion content” value in experiment [4] was found to be 2000000000. The “Na+ ion content” value in experiment [5] was found to be 2200000000.

Consider `C=C[C@H]1CN2CC[C@H]1C[C@H]2[C@H](O)c1ccnc2ccc(OC)cc12.Oc1ccc(C2(c3ccc(O)cc3)c3ccccc3Oc3ccccc32)cc1`, for which the K+/Na+ ratio in experiment [2] came out at 2.3. For the same compound, the “Na+ ion content” value in [32] worked out at 1200000000. Further, in [14], the K+ Ion content turned out to be 270 nmol/dish.
